Laboratory results as given in ChEMBL document CHEMBL4138082 (Eur J Med Chem, 2017).
pIC50: −log10 of the molar value. Calls of active or inactive are those of the source. No cut-off for these calls is given here.

Assays:
HepG2 [1] = experiment: Induction of apoptosis in human HepG2 cells assessed as early apoptotic cells at 0.25 uM after 48 hrs in presence of hemoglobin by Annexin V-APC/7-AAD staining based flow cytometry (reference value: 3.18%); assay type: functional
HT-29 = experiment: Antiproliferative activity against human HT-29 cells after 72 hrs by MTT assay; assay type: functional, cell-based; conditions: HT-29, 72 h
Summary of the method: (§1)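 MTT assay. Cells were seeded and grown 24 h at 37 °C in 5% CO2, then exposed to compound or left untreated for 72 h. MTT (5 mg/mL stock) was added for 4 h and the formazan dissolved in DMSO. OD was read at 570 nm. IC50 is the concentration giving 50% growth inhibition, reported as mean ± SD of three independent experiments. Vehicle reference was 0.1% DMSO.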

HepG2 [2] = experiment: Induction of apoptosis in human HepG2 cells assessed as nuclear fragmentation at 0.0625 to 0.25 uM measured after 48 hrs by Hoechst 33258 staining based fluorescent microscopic analysis; assay type: functional, cell-based
HepG2 [3] = experiment: Cell cycle arrest in human HepG2 cells assessed as G1 phase accumulation at 0.0625 uM after 48 hrs by propidium iodide staining based flow cytometry (reference value: 32.74%); assay type: functional
Summary of the method: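 HepG-2 cells were plated and grown 24 h at 37 °C, then treated 48 h at 0, 0.0625, 0.125 or 0.25 µM, with 0.1% DMSO as control. Cells were fixed overnight in 70% ethanol at 4 °C, treated with RNase A and stained with propidium iodide. DNA content was measured by flow cytometry to give cell-cycle phase distribution.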

HepG2 [4] = experiment: Induction of apoptosis in human HepG2 cells assessed as cell population with mitochondrial membrane potential loss at 0.125 uM measured after 48 hrs by JC-1 staining based flow cytometry (reference value: 1.49%); assay type: functional
Summary of the method: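 HepG-2 cells were exposed 48 h to 0.0625, 0.125 or 0.25 µM or to vehicle, then washed in PBS and stained with JC-1 in the dark. Red aggregate versus green monomer fluorescence was measured by flow cytometry to give the percentages of cells with healthy versus collapsed mitochondrial membrane potential.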

HepG2 [5] = experiment: Induction of apoptosis in human HepG2 cells assessed as necrotic cells at 0.25 uM after 48 hrs by Annexin V-APC/7-AAD staining based flow cytometry (reference value: 2.40%); assay type: functional
HepG2 [6] = experiment: Induction of apoptosis in human HepG2 cells assessed as late apoptotic cells at 0.25 uM after 48 hrs in presence of hemoglobin by Annexin V-APC/7-AAD staining based flow cytometry (reference value: 3.36%); assay type: functional
HepG2 [7] = experiment: Antiproliferative activity against human HepG2 cells after 72 hrs by MTT assay; assay type: functional, cell-based; conditions: HepG2, 72 h; summary of the method: as §1

pIC50 (HT-29): 6.80
pIC50 (HepG2 [7]): 6.74
SMILES: C[C@H]1CCC/C=C/[C@@H]2C[C@H](OC(=O)CCCC(=O)OCCOc3no[n+]([O-])c3S(=O)(=O)c3ccccc3)C[C@H]2[C@H](OC(=O)CCCC(=O)OCCOc2no[n+]([O-])c2S(=O)(=O)c2ccccc2)/C=C/C(=O)O1
Activity (HepG2 [1]): 8.7%
Activity (HepG2 [2]): Active
Activity (HepG2 [3]): 32.84%
Activity (HepG2 [4]): 35.45%
Activity (HepG2 [5]): 5.47%
Activity (HepG2 [6]): 12.24%
